The results in this text go back to ChEMBL document CHEMBL3414473.

As a reminder, the Kd is the concentration at which binding is half-saturated.

Data set [1] concerns the target RAC-alpha serine/threonine-protein kinase (Homo sapiens, UniProt P31749). Briefly: Binding affinity to GST-tagged PH domain of AKT (unknown origin) by surface Plasmon resonance spectroscopy. The method in brief: (§1)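 SPR: GST-tagged PH domain fusion protein immobilized on CM5 chip by amine coupling to about 17000 RU. Analyte injected at 1–20 µM at 30 µL/min; DMSO in samples and running buffer ≤1% (v/v). Kd obtained from sensorgram fitting.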

The test system of another data set is PrEC. The data set can be described thus: Antiproliferative activity against human PrEC cells assessed as suppression of cell viability after 24 hrs by MTT assay in serum free medium. It counts as cell-based. A general note: Formazan colour is commonly taken as a measure of viable cells.
Data set [2] addresses T1, PH domain leucine-rich repeat-containing protein phosphatase 1 (Homo sapiens, UniProt O60346). The data set can be described thus: Inhibition of PHLPP1-mediated reduction in phosphorylation of Akt at Ser473 in human LNCAP cells after 24 hrs by Western blot analysis. It counts as cell-based. The method in brief: (§2)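 LNCaP or PC-3 cells treated at various concentrations for 24 h in serum-free medium. Lysed in SDS buffer (50 mM Tris pH 8, 10 mM EDTA, 1% SDS, protease inhibitors); equal protein run on SDS-PAGE and transferred to nitrocellulose. Primary antibodies 1:1000 overnight at 4 °C, HRP secondary 1:2000; detected by ECL.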

For data set [3], the target named is T1, PH domain leucine-rich repeat-containing protein phosphatase 1. Briefly: Inhibition of PHLPP1-mediated reduction in phosphorylation of MDM2 in human LNCAP cells after 24 hrs by Western blot analysis. It counts as cell-based. The method in brief: as §2
(In western blotting, separated proteins are transferred to a membrane and probed.)

Data set [4] has the same target. The data set can be described thus: Inhibition of PHLPP1-mediated reduction in phosphorylation of IKK in human PC3 cells after 24 hrs by Western blot analysis. It counts as cell-based. The settings on record: PC-3. The method in brief: as §2
Another data set concerns the target T2, Scaffold protein ILK (Homo sapiens, UniProt Q13418).
T2 sequence (Q13418 whole entry): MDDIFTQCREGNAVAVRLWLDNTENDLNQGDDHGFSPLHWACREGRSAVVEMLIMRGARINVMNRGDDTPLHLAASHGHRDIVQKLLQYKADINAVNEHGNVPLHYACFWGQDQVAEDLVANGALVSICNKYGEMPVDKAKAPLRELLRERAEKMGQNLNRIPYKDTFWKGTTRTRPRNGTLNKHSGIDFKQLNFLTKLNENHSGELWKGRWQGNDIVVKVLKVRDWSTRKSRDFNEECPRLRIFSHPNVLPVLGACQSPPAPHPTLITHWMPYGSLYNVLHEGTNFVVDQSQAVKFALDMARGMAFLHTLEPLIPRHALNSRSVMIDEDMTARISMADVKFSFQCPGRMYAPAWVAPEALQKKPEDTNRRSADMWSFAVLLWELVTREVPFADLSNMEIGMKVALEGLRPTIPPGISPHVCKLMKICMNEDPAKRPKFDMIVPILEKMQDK
Briefly: Binding affinity to GST-tagged PH domain of ILK (unknown origin) by surface Plasmon resonance spectroscopy. In short, it runs like this:
as §1

Data set [5] deals with PC-3. The data set can be described thus: In vivo antitumor efficacy in human PC3 cells xenografted athymic nude mouse assessed as decrease in phosphorylation of Akt at Thr308 in tumor at 50 mg/kg, ip for 21 days relative to vehicle treated control. It counts as functional, organism-based. The arrangement: dose 50 mg/kg. In short, it runs like this: (§3)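 Athymic nude mice given PC-3 cells sc (1 × 10⁶ per mouse); at about 50 mm³, randomized (n = 7) and dosed once daily for 21 days either ip at 50 mg/kg (vehicle saline/PEG400/DMSO/Tween 80, 65:20:10:5) or by oral gavage at 100 mg/kg (vehicle 0.5% methylcellulose/0.1% Tween 80 in water). Tumor volume measured weekly by calipers (width² × length × 0.52); phospho-proteins checked by Western blotting of tumor lysates.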
For orientation: In xenograft studies the graft and the host belong to different species.

Data set [6] deals with PC-3. Briefly: In vivo antitumor efficacy in human PC3 cells xenografted athymic nude mouse assessed as decrease in phosphorylation of MDM2 in tumor at 50 mg/kg, ip for 21 days relative to vehicle treated control. It counts as functional, organism-based. The arrangement: dose 50 mg/kg. The method in brief: as §3
Data set [7] relates to PC-3. The data set can be described thus: In vivo antitumor efficacy in human PC3 cells xenografted athymic nude mouse assessed as decrease in phosphorylation of MDM2 in tumor at 100 mg/kg, po for 21 days relative to vehicle treated control. It counts as functional, organism-based. On the set-up: dose 100 mg/kg. The method in brief:
as §3

Activity calls are given as the source filed them. The calls are words filed in the database; no cut-off is given here.

T1 sequence (O60346 whole entry, the tested form may be a part): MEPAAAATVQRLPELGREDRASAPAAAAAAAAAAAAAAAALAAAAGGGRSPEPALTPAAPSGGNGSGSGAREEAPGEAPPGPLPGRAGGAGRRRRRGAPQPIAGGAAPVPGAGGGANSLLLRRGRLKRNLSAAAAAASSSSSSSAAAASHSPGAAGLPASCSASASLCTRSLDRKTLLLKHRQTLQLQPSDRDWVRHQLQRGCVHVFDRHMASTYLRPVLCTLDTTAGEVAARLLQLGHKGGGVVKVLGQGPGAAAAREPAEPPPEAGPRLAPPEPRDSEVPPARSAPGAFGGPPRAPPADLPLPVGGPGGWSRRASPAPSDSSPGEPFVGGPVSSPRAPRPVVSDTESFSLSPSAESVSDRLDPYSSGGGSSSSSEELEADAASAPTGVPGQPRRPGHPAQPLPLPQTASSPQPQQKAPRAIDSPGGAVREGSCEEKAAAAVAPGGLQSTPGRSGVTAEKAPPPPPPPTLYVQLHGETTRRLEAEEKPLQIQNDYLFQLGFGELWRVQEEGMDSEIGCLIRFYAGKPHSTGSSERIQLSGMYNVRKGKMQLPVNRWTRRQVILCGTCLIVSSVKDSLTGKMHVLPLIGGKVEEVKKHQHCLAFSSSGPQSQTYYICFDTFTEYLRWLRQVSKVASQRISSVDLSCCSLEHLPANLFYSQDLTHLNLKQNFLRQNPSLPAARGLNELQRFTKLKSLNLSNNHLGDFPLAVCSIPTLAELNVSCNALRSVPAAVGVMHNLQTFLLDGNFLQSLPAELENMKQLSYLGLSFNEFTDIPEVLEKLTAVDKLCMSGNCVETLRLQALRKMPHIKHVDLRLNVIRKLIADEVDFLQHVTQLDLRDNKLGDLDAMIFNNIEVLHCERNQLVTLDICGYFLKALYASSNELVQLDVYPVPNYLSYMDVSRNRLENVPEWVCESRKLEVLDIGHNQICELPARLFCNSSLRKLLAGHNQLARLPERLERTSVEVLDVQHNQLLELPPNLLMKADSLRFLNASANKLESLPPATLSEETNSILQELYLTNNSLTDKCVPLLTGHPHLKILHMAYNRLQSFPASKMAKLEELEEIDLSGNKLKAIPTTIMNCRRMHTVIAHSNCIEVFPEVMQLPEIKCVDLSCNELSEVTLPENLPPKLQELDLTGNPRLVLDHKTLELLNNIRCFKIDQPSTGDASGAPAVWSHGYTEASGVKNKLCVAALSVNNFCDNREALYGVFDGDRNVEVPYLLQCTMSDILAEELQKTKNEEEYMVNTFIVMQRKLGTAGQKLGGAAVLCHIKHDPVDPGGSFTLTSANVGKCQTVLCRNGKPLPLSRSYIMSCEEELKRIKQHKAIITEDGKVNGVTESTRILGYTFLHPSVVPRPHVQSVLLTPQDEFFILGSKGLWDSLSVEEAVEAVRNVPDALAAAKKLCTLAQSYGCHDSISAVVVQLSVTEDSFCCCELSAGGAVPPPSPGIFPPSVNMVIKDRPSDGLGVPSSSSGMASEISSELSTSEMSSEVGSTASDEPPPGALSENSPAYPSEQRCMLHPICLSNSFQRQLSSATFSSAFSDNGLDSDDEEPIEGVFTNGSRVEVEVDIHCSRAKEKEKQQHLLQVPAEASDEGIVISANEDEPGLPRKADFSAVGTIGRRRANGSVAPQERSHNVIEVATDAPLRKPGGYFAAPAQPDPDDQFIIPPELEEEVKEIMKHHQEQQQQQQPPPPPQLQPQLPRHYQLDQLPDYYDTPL
Chain of RAC-alpha serine/threonine-protein kinase (P31749 whole entry, the tested form may be a part): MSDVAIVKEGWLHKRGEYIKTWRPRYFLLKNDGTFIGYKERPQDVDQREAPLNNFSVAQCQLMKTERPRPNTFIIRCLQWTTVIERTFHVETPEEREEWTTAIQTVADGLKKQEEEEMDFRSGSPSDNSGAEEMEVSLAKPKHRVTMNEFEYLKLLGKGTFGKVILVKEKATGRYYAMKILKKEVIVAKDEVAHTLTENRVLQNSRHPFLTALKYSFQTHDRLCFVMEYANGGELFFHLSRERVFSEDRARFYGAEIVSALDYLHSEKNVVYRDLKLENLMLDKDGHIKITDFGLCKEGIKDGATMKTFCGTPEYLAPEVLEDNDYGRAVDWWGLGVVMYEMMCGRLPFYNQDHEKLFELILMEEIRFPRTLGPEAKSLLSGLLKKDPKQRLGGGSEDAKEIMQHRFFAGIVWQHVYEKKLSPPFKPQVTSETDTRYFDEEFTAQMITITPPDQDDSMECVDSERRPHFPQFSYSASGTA

Consider `Cc1c(S(N)(=O)=O)cc2c(c1C)OC(C)(CCCC(C)C)CC2` (centres undefined), for which the Kd in data set [1] amounted to 0.2 µM; on Scaffold protein ILK, 6.2 µM. The Activity result in the data set on PrEC is reported as “Non-toxic”. For the same compound, the inhibition result in data set [2], in [3] and in data set [4] was “Dose-dependent effect” each time. Also, the inhibition result in the data set with PC-3 [5] is “inactive”. Moreover, the inhibition entry in the data set on PC-3 [6] was “Active”. Also, in the data set on PC-3 [7], the result was Active.
